# Test results reported in ChEMBL document CHEMBL4725492, “Dioxane-Linked Amide Derivatives as Novel Bacterial Topoisomerase Inhibitors against Gram-Positive Staphylococcus aureus” (ACS Med Chem Lett, 2020).
# Experiments:
# [1] = target: T1, DNA gyrase (Staphylococcus aureus) (UniProt P0A0K8+P20831); assay: Inhibition of Staphylococcus aureus DNA gyrase assessed as double-strand break using relaxed pBR322 as substrate by ethidium bromide-based gel electrophoresis; format: protein-complex assay; conditions: dose microM 0.0001-20
# Method in brief: (§1)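 S. aureus gyrase-mediated DNA cleavage: compound was incubated with enzyme and DNA, and products were resolved on an ethidium-stained gel into negatively supercoiled, nicked (single-strand break) and linear (double-strand break) forms. Lane fluorescence was corrected for differential band emission. Percent of each form was calculated, and enzyme-only cleavage was subtracted. Concentrations spanned 0.1 nM–200 μM, with a 20 μM single-point screen. Results are mean ± SD or range.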
# Staphylococcus aureus [2] = assay: Antibacterial activity against Staphylococcus aureus 3527 by CLSI based agar dilution method; format: functional
# Staphylococcus aureus [3] = assay: Antibacterial activity against Staphylococcus aureus USA300 by CLSI based agar dilution method; format: functional
# Staphylococcus aureus [4] = assay: Antibacterial activity against Staphylococcus aureus D83N by CLSI based agar dilution method; format: functional
# Staphylococcus aureus [5] = assay: Antibacterial activity against Staphylococcus aureus ATCC 29213 by CLSI based agar dilution method; format: functional
# K562 = assay: Growth inhibition of human K562 cells incubated for 48 hrs by sulforhodamine B assay; format: functional
# [6] = target: T1, DNA gyrase (Staphylococcus aureus); assay: Inhibition of Staphylococcus aureus DNA gyrase assessed as single-strand break using relaxed pBR322 as substrate by ethidium bromide-based gel electrophoresis; format: protein-complex assay; method in brief: as §1
# [7] = target: Voltage-gated inwardly rectifying potassium channel KCNH2 (Homo sapiens, UniProt Q12809); assay: Inhibition of human ERG; conditions: human
# [8] = Growth inhibition of human K/VP.5 cells incubated for 48 hrs by sulforhodamine B assay; format: functional
# [9] = target: DNA topoisomerase 2-alpha (Homo sapiens, UniProt P11388); assay: Inhibition of human topoisomerase 2alpha relative to control
# Method in brief: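 Human topoisomerase IIα decatenation activity was tested at a single concentration of 100 μM and reported as percent inhibition.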
# Topoisomerase IV = Topoisomerase IV (Staphylococcus aureus, UniProt P0C1S7+P0C1U9); assay: Inhibition of Staphylococcus aureus topoisomerase-4 assessed as reduction in decatenation of kinetoplast DNA agarose gel electrophoresis method; format: protein-complex assay
# DNA gyrase = DNA gyrase (Staphylococcus aureus, UniProt P0A0K8+P20831); assay: Inhibition of Staphylococcus aureus DNA gyrase using relaxed pBR322 as substrate by gel electrophoresis; format: protein-complex assay
compound,measurement,setting,value
COc1ccc2nccc(CC[C@H]3OC[C@H](NC(=O)c4ccc5c(c4)NC(=O)CS5)CO3)c2c1,inhibition,[1],Dose-dependent effect
same,MIC,Staphylococcus aureus [2],≤ 0.125 µg/mL
same,MIC,Staphylococcus aureus [3],≤ 0.125 µg/mL
same,MIC,Staphylococcus aureus [4],> 64 µg/mL
same,MIC,Staphylococcus aureus [5],0.03 µg/mL
same,INH,K562,>200 µM
same,inhibition,[6],Dose-dependent effect
same,INH,[7],> 30 µM
same,INH,[8],>200 µM
same,inhibition (INH),[9],37%
same,IC50,Topoisomerase IV,700 nM
same,IC50,DNA gyrase,130 nM
